Results: ChEMBL document CHEMBL1152900, “Synthesis and evaluation of the antioxidant and anti-inflammatory activity of novel coumarin-3-aminoamides and their alpha-lipoic acid adducts” (Eur J Med Chem, 2009)
Activity calls are given as the source filed them. The rule behind the calls is not given here.

Legend:
[1] = Antioxidant activity against hydroxyl radical assessed as inhibition of formaldehyde production at 0.1 mM after 30 mins relative to DMSO; assay type: functional; design: scale not given: the % may be the effect or the level left
In short: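 Hydroxyl radicals were generated with Fe3+, DMSO 33 mM and ascorbic acid 10 mM in 50 mM phosphate buffer, pH 7.4, with test compound at 0.1 mM final. Mixtures were incubated 30 min at 37 °C, stopped with CCl3COOH (17% w/v), and formaldehyde was read spectrophotometrically at 412. At least triplicate.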

[2] = Acute toxicity in rat assessed as survival up to 0.5 mmol/kg after 24 hrs; assay type: organism-based; details: in vivo, read-out: Activity
In short: (§1)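 Rats were split into 5 groups of 6–8 animals each and injected with graded doses of 0.1–0.5 mmol/kg body weight. Animals were then scored for survival and examined macroscopically and at autopsy.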

Rattus norvegicus [3] = test: Acute toxicity in rat assessed as mortality up to 0.5 mmol/kg after 24 hrs by macroscopic analysis; assay type: organism-based; details: in vivo; in short: as §1
Rattus norvegicus [4] = test: Acute toxicity in rat assessed as mortality up to 0.5 mmol/kg after 24 hrs by autopsy; assay type: organism-based; details: in vivo; in short: as §1
Glycine max = test: Inhibition of soybean lipoxygenase assessed as conversion of sodium linoleate to 13-hydroperoxylinoleic acid at 0.1 mM
In short: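 Soybean lipoxygenase (enzyme solution 1/9 × 10^-4 w/v in saline) was incubated at room temperature with sodium linoleate 0.1 mM and test compounds in ethanol. Conversion to 13-hydroperoxylinoleic acid was followed at 234 nm and compared with a standard inhibitor. At least triplicate.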

Rattus norvegicus [5] = test: In vivo antiinflammatory activity in Fisher 344 rat assessed as inhibition of carrageenan-induced paw edema at 0.01 mmol/kg, ip administered simultaneously with carrageenan measured after 3.5 hrs; assay type: functional; details: Fisher 344, ip
In short: (§2)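 Rats of both sexes (pregnant females excluded), bred in-house and fasted during the experiment; 6–15 per group, run twice. Test agents were suspended in water with a few drops of Tween 80 and given ip at the time of carrageenin injection. Rats were killed 3.5 h later. Injected minus uninjected paw weight gave % edema inhibition versus water-treated controls.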

[6] = Antioxidant activity assessed as reduction of DPPH activity at 0.1 mM after 20 mins; assay type: functional; design: scale not given: the % may be the effect or the level left
In short: (§3)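 DPPH at 0.05 mM final in absolute ethanol was mixed with test compounds in ethanol at 0.1 or 0.5 mM final, with ethanol as the control. After 20 and 60 min at room temperature, absorbance was read at 517 nm. At least triplicate.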

[7] = Antioxidant activity assessed as reduction of DPPH activity at 0.1 mM after 60 mins; assay type: functional; design: scale not given: the % may be the effect or the level left; in short: as §3
[8] = Antioxidant activity assessed as reduction of DPPH activity at 0.5 mM after 20 mins; assay type: functional; design: scale not given: the % may be the effect or the level left; in short: as §3
[9] = Antioxidant activity assessed as reduction of DPPH activity at 0.5 mM after 60 mins; assay type: functional; design: scale not given: the % may be the effect or the level left; in short: as §3
Rattus norvegicus [10] = test: Antiinflammatory activity in Fisher 344 rat assessed as inhibition of carrageenan-induced paw edema at 0.01 mmol/kg, ip administered simultaneously with carrageenan measured after 3.5 hrs; assay type: functional; details: Fisher 344, ip; in short: as §2
Rattus norvegicus [11] = test: Antiinflammatory activity in Fisher 344 rat assessed as inhibition of carrageenan-induced paw edema at 0.001 mmol/kg, ip administered simultaneously with carrageenan measured after 3.5 hrs; assay type: functional; details: Fisher 344, ip

SMILES	Activity [1]	survival at 24 h [2]	Activity (Rattus norvegicus [3])	Activity (Rattus norvegicus [4])	inhibition (Glycine max)	inhibition in vivo at 10 µmol/kg (Rattus norvegicus [5])	Activity [6]	Activity [7]	Activity [8]	Activity [9]	inhibition in vivo at 10 µmol/kg (Rattus norvegicus [10])	inhibition in vivo at 1 µmol/kg (Rattus norvegicus [11])
Cc1ccc2oc(=O)c(C(=O)Nc3ccccc3N)c(O)c2c1	100%	80%	Non-toxic	Non-toxic	22%	60%	74%	65%	70%	78%	–	–
NCCNC(=O)c1c(O)c2ccccc2oc1=O	91%	80%	Non-toxic	Non-toxic	100%	59%	42%	25%	inactive	inactive	–	–
O=C(CCCCC1CCSS1)NCCCCCCCCNC(=O)c1c(O)c2ccccc2oc1=O (stereo not given)	inactive	80%	Non-toxic	Non-toxic	33%	43%	21%	21%	32%	25%	–	–
Cc1ccc2oc(=O)c(C(=O)NCCCCCCCCN)c(O)c2c1	100%	80%	Non-toxic	Non-toxic	30%	59%	58%	68%	72%	78%	–	–
CCOC(=O)c1c(O)c2cc(C)ccc2oc1=O	81%	80%	Non-toxic	Non-toxic	93%	41%	18%	8%	20%	33%	–	–
Nc1ccccc1NC(=O)c1c(O)c2ccccc2oc1=O	inactive	80%	Non-toxic	Non-toxic	23%	57%	90%	93%	85%	83%	–	–
Cc1ccc2oc(=O)c(C(=O)NCCCCCCCCNC(=O)CCCCC3CCSS3)c(O)c2c1 (stereo not given)	100%	80%	Non-toxic	Non-toxic	8.3%	–	69%	65%	89%	87%	73%	60%
O=C(CCCCC1CCSS1)NCCCCCCNC(=O)c1c(O)c2ccccc2oc1=O (stereo not given)	96%	80%	Non-toxic	Non-toxic	18%	–	15%	18%	23%	12%	72%	61%
Cc1c(C)c2c(c(C)c1O)CCC(C)(C(=O)O)O2 (stereo not given)	88.2%	–	–	–	–	–	–	–	–	–	–	–
NCCCCCCCCNC(=O)c1c(O)c2ccccc2oc1=O	inactive	80%	Non-toxic	Non-toxic	inactive	48%	17%	8%	9%	19%	–	–
CCOC(=O)c1c(O)oc2ccccc2c1=O	91%	80%	Non-toxic	Non-toxic	93%	63%	15%	27%	20%	13%	–	–
O=C(O)CCCCC1CCSS1 (stereo not drawn) [LIPOIC ACID, ALPHA]	38.6%	–	–	–	29.1%	29.6%	20%	27%	5%	7%	–	–
Cc1ccc2oc(=O)c(C(=O)NCCN)c(O)c2c1	100%	80%	Non-toxic	Non-toxic	14%	59%	48%	59%	70%	65%	–	–
CC(Cc1ccc(O)c(O)c1)C(C)Cc1ccc(O)c(O)c1 (stereo not given)	–	–	–	–	84%	–	–	83%	97%	98%	–	–
NCCCCCCNC(=O)c1c(O)oc2ccccc2c1=O	100%	80%	Non-toxic	Non-toxic	52%	49%	3%	3%	5%	5%	–	–
COc1ccc2c(c1)c(CC(=O)O)c(C)n2C(=O)c1ccc(Cl)cc1 [INDOMETHACIN]	–	–	–	–	–	47%	–	–	–	–	–	–
